# Measurements as given in ChEMBL document CHEMBL2069207, “Polyhydroxylated steroidal glycosides from Paris polyphylla” (J Nat Prod, 2012).
# Activity calls are given as the source filed them. The rule behind the calls is not given here.
# Test system: CCRF-CEM
# Test: Cytotoxicity against human CCRF-CEM cells by XTT assay
# Assay type: functional, cell-based
# In short: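 CCRF-CEM human leukemia cells were exposed to 0.001 to 100 μM to build dose–response curves, read by XTT proliferation assay. IC50 was taken from the curves. Only agents giving at least 80% inhibition in a 100 μM screen were taken forward. An equivalent DMSO concentration was the negative control and viability reference, and doxorubicin was the positive control.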
row,Structure (SMILES),IC50
1,C[C@H](CC[C@@]1(O)O[C@H]2C[C@H]3[C@@H]4CC=C5C[C@@H](O[C@@H]6O[C@H](CO)[C@@H](O)[C@H](O[C@@H]7O[C@H](CO)[C@@H](O)[C@H](O)[C@H]7O)[C@H]6O[C@@H]6O[C@@H](C)[C@H](O)[C@@H](O)[C@H]6O)CC[C@]5(C)[C@H]4CC[C@]3(C)[C@H]2[C@@H]1C)CO[C@@H]1O[C@H](CO)[C@@H](O)[C@H](O)[C@H]1O,1770 nM
2,COc1cccc2c1C(=O)c1c(O)c3c(c(O)c1C2=O)C[C@@](O)(C(=O)CO)C[C@@H]3O[C@H]1C[C@H](N)[C@H](O)[C@H](C)O1 [DOXORUBICIN],2140 nM
3,C[C@H](CCC1(O)OC2CC3C4CC=C5C[C@@H](O[C@@H]6O[C@H](CO)C(O[C@@H]7O[C@@H](CO)[C@H](O)[C@H]7O)[C@@H](O)[C@H]6O[C@@H]6O[C@@H](C)[C@H](O)[C@@H](O)[C@H]6O)CC[C@]5(C)C4CC[C@]3(C)C2[C@@H]1C)CO[C@@H]1O[C@H](CO)[C@@H](O)[C@H](O)[C@H]1O (some centres not stated) [PARISAPONIN I],1230 nM
4,CC1=C(CC[C@@H](C)CO[C@@H]2O[C@H](CO)[C@@H](O)[C@H](O)[C@H]2O)O[C@H]2C[C@H]3[C@@H]4CC=C5C[C@@H](O[C@@H]6O[C@H](CO)[C@@H](O[C@@H]7O[C@@H](C)[C@H](O[C@@H]8O[C@@H](C)[C@H](O)[C@@H](O)[C@H]8O)[C@@H](O)[C@H]7O)[C@H](O)[C@H]6O[C@@H]6O[C@@H](C)[C@H](O)[C@@H](O)[C@H]6O)CC[C@]5(C)[C@H]4CC[C@]3(C)[C@@H]12,6520 nM
5,C[C@H](CC[C@@]1(O)O[C@H]2C[C@H]3[C@@H]4CC=C5C[C@@H](O[C@@H]6O[C@H](CO)[C@@H](O[C@@H]7O[C@@H](CO)[C@H](O)[C@H]7O)[C@H](O)[C@H]6O[C@@H]6O[C@@H](C)[C@H](O)[C@@H](O)[C@H]6O)CC[C@]5(C)[C@H]4CC[C@]3(C)[C@@]2(O)[C@@H]1C)CO[C@@H]1O[C@H](CO)[C@@H](O)[C@H](O)[C@H]1O [PARISYUNNANOSIDE A],6680 nM
6,C[C@H](CC[C@@]1(O)O[C@H]2C[C@H]3[C@@H]4CC=C5C[C@@H](O[C@@H]6O[C@H](CO)[C@@H](O[C@@H]7O[C@@H](C)[C@H](O[C@@H]8O[C@@H](C)[C@H](O)[C@@H](O)[C@H]8O)[C@@H](O)[C@H]7O)[C@H](O)[C@H]6O[C@@H]6O[C@@H](C)[C@H](O)[C@@H](O)[C@H]6O)CC[C@]5(C)[C@H]4CC[C@]3(C)[C@H]2[C@@H]1C)CO[C@@H]1O[C@H](CO)[C@@H](O)[C@H](O)[C@H]1O [DICHOTOMIN],590 nM

# Test system: CCRF-CEM
# Test: Cytotoxicity against human CCRF-CEM cells at 100 uM by XTT assay
# Assay type: functional, cell-based
# In short: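 Human CCRF-CEM leukemia cells; single fixed concentration of 100 μM. Proliferation inhibition was read by XTT assay and expressed as inhibition rate. Viability was referenced to an equivalent DMSO concentration as negative control. Doxorubicin served as positive control.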
row,Structure (SMILES),Activity
1,C[C@@H]1O[C@@H](O[C@H]2[C@H](O[C@@H]3C[C@H](O)CC4=CC[C@H]5[C@@H]6C[C@@H]7O[C@@]8(OC[C@H](C)[C@H](O[C@@H]9O[C@H](C)[C@H](O)[C@H](O)[C@H]9O)[C@@H]8O)[C@@H](CO)[C@@H]7[C@@]6(C)CC[C@@H]5[C@]43C)O[C@H](CO)[C@@H](O)[C@@H]2O[C@@H]2OC[C@@H](O)[C@H](O)[C@H]2O)[C@H](O)[C@H](O)[C@H]1O,inactive
2,CC(C)(O)CC[C@@H](O)[C@](C)(O)[C@H]1CC[C@@]2(O)C3=CC(=O)[C@@H]4C[C@@H](O)[C@@H](O)C[C@]4(C)[C@H]3CC[C@]12C,inactive
3,C=C1CO[C@@]2(O[C@H]3C[C@H]4[C@@H]5CC=C6C[C@@H](O)C[C@@H](O[C@@H]7O[C@H](CO)[C@@H](O)[C@H](O[C@@H]8OC[C@@H](O)[C@H](O)[C@H]8O)[C@H]7O[C@@H]7O[C@@H](C)[C@H](O)[C@@H](O)[C@H]7O)[C@]6(C)[C@H]5CC[C@]4(C)[C@H]3[C@@H]2CO[C@@H]2O[C@H](CO)[C@H](O)[C@H](O)[C@H]2O)[C@@H](O)[C@H]1O[C@@H]1O[C@H](C)[C@H](O)[C@H](O)[C@H]1O,inactive
4,CC(C)(O)C(O)CC[C@](C)(O)[C@H]1CC[C@@]2(O)C3=CC(=O)[C@@H]4C[C@@H](O)[C@@H](O)C[C@]4(C)[C@H]3CC[C@]12C (some centres not stated),inactive
5,CC1=CO[C@@]2(O[C@H]3C[C@H]4[C@@H]5CC=C6C[C@@H](O)C[C@@H](O[C@@H]7O[C@H](CO)[C@@H](O)[C@H](O[C@@H]8OC[C@@H](O)[C@H](O)[C@H]8O)[C@H]7O[C@@H]7O[C@@H](C)[C@H](O)[C@@H](O)[C@H]7O)[C@]6(C)[C@H]5CC[C@]4(C)[C@H]3[C@@H]2CO[C@@H]2O[C@H](CO)[C@H](O)[C@H](O)[C@H]2O)[C@@H](O)[C@H]1O[C@@H]1O[C@H](C)[C@H](O)[C@H](O)[C@H]1O,inactive
6,CC1=CO[C@@]2(O[C@H]3C[C@H]4[C@@H]5CC=C6C[C@@H](O)C[C@@H](O[C@@H]7O[C@H](CO)[C@@H](O)[C@H](O[C@@H]8OC[C@@H](O)[C@H](O)[C@H]8O)[C@H]7O[C@@H]7O[C@@H](C)[C@H](O)[C@@H](O)[C@H]7O)[C@]6(C)[C@H]5CC[C@]4(C)[C@H]3[C@@H]2CO)[C@@H](O)[C@H]1O[C@@H]1O[C@H](C)[C@H](O)[C@H](O)[C@H]1O,inactive
